# High-throughput results from PubChem.
# The entries come from a sample that favours hits as a whole.
# Insulin prom act: TRM-6 insulin promoter activation | 130,000 tested, 0.81% active | TRM-6 cells (human fetal islet line), insulin promoter eGFP reporter, imaging; plate-scaled: unstimulated 0, stimulated control 100 | activation, % at 2 µM | AID 1296;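 active = activation at 2 µM above a set limit, confirmed on inspection of the cell images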;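 note: share of cells whose green reporter signal exceeds an intensity cutoff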
#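 Assay system: TRM-6 human fetal islet cells, insulin promoter–eGFP reporter; Also added: 0.75 µM tamoxifen as reporter inducer; Schedule: 15 h tamoxifen pre-treatment, 48 h compound treatment at 37 °C; Signal: fixed-cell fluorescence microscopy, eGFP plus Hoechst; Read-out: percent activation from GFP-positive cell fraction; Control set: stimulated and unstimulated wells.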
# Starred values were filed as active, the others as inactive.
SMILES,Insulin prom act
CC1=C(C(=O)N2CCC3(CC2)OCCO3)C2(CCC(C)CC2)OC1=O (stereo unspecified),-73
CC(=O)N(C1=NCCCS1)c1ccccc1Cl,-8
CN1CCN(/N=C/c2c(O)n(C)c(=O)n(C)c2=O)CC1,-10
CC(C)n1cc(C(=O)N(CC(=O)NC(C)(C)C)Cc2ccccc2)cn1,139
Cc1c(C=O)c2ccccc2n1Cc1ccc([N+](=O)[O-])cc1,9
c1ccc(C2CC3CC(c4ccco4)N2O3)cc1 (stereo unspecified),-5
COC(=NC1CCCC1)C(O)c1c[nH]c2ccccc12 (stereo unspecified),667*
CC(C)N1CCC2(CC1)NC(CO)(CO)CO2,-6
CC1CCC[C@H](O)CCCCCc2cc(O)cc(O)c2C(=O)O1 (stereo partly specified),148
O=C(Nc1ccc(Cl)cc1C(=O)c1ccccc1Cl)c1ccco1,230*
Cc1ccc(OCC(=O)NCCN2CCN(C(=O)COc3ccc(C)cc3)CC2)cc1,3
Cc1nn(-c2ccccc2)c(Cl)c1C1C(C#N)=C(N)Oc2c1c(=O)oc1ccccc21 (stereo unspecified),-7
COc1ccc(C(C)=O)cc1CC(C(=O)c1ccccc1)N(C)C (stereo unspecified),-6
CCNC(=O)NNC(=O)C1CC(c2cccnc2)=NO1 (stereo unspecified),0
CCN(CC)c1ccc(/C=N/c2sc3c(c2C#N)C2CCN3CC2)c(O)c1,285*
CCCNc1nc(OC)nc(N2CC3CC(C2)c2cccc(=O)n2C3)n1 (stereo unspecified),-7
COc1ccc(N=C2SCCCN2C)cc1,512*
O=c1c2ccccc2nc(SCC2CCCCO2)n1-c1ccccc1 (stereo unspecified),367*
O=C(COc1ccccc1F)N1CCN(CCN2C(=O)c3cccc4cccc(c34)C2=O)CC1,7
CC(C)(C)NC(=S)N1CCn2cccc2C1c1cccnc1 (stereo unspecified),0
Cc1sc2nc(COC(=O)Cc3ccccc3)[nH]c(=O)c2c1C,-8
O=[N+]([O-])[N-][n+]1cnn(Cc2ccc(Cl)cc2)c1,141*
O=P(O)(O)Cc1ccccc1OP(=O)(c1ccccc1)c1ccccc1,0
C/C(=N\NC(=S)Nc1ccccc1)c1c(O)n(C)c(=O)n(C)c1=O,0
CCCCOc1nc2ccccc2c(=O)n1-c1ccccc1,3
SMILES,Insulin prom act
CCn1c(O)c(C=Nc2cc(Cl)ccc2Cl)c(=O)n(CC)c1=O,-64
OC12ONC(c3ccccn3)C1N1CCC2CC1 (stereo unspecified),108
CN(C)c1cccc2c(C#N)ccc(N(C)C)c12,-87
CCC(C)NC(=O)CN1C(=O)CN=C(c2ccccc2)c2ccccc21 (stereo unspecified),-2
OC(CCNCCc1c[nH]c2ccccc12)C(F)(F)F (stereo unspecified),-9
Cc1cc(C)nc(-n2c(C)nc3cc(Cl)ccc3c2=O)c1,9
